The MIC is the least concentration at which growth counts as inhibited. A lower MIC goes with a more susceptible organism.

In one assay the test system is Micrococcus luteus. Kind of assay: Antimicrobial activity against Micrococcus luteus IFO 12708 after 24 hrs by two-fold broth dilution assay. The conditions noted are these: IFO 12708, 24 h. In kind it is functional.
In the next assay the test system is Bacillus spizizenii. The experiment in a line: Antimicrobial activity against Bacillus subtilis ATCC 6633 after 24 hrs by two-fold broth dilution assay. In kind it is functional. The conditions noted are these: ATCC 6633, 24 h. (In general: Dilution methods test growth across graded concentrations, often in twofold steps.)
Another assay deals with Escherichia coli. Kind of assay: Antimicrobial activity against Escherichia coli ATCC 35270 after 24 hrs by two-fold broth dilution assay. In kind it is functional. The conditions noted are these: ATCC 35270, 24 h.
Assay [1] has as its system Trichophyton mentagrophytes. Kind of assay: Antimicrobial activity against Trichophyton mentagrophytes IFO 40996 after 48 to 72 hrs by two-fold broth dilution assay. In kind it is functional.
The subject of the next assay is A549. Kind of assay: Cytotoxicity against human A549 cells after 48 hrs by MTT assay. In kind it is functional. The following applies: A549, 48 h. In outline:
(§1)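 Values reported as LC50 (μM), with doxorubicin as the positive control; the rest of the method follows the cited literature protocol.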

Another assay relates to Aspergillus fumigatus. The experiment in a line: Antimicrobial activity against Aspergillus fumigatus HIC 6094 after 48 to 72 hrs by two-fold broth dilution assay. In kind it is functional.
A further assay relates to Proteus vulgaris. The experiment in a line: Antimicrobial activity against Proteus vulgaris ATCC 3851 after 24 hrs by two-fold broth dilution assay. In kind it is functional. The following applies: ATCC 3851, 24 h.
In the next assay the test system is K562. Kind of assay: Cytotoxicity against human K562 cells after 48 hrs by MTT assay. In kind it is functional. The conditions noted are these: K562, 48 h, read-out: LC50 (the source's name). In outline:
as §1
Background: Tetrazolium dyes change colour on reduction, which living cells bring about.

Assay [2] concerns Hepa-1c1c7. Kind of assay: Induction of quinone reductase in mouse Hepa-1c1c7 cells at 40 uM after 24 hrs by MTT assay relative to control. In kind it is cell-based. In outline:
(§2)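 QR induction measured in murine Hepa 1c1c7 hepatoma cells. Test concentrations ranged 5−40 μM. Blank control was 0.1% DMSO, and β-NF at 2 μM served as the positive control. Induction is expressed as fold over the blank control.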

The test system of the next assay is Candida albicans. Kind of assay: Antimicrobial activity against Candida albicans ATCC 10231 after 48 to 72 hrs by two-fold broth dilution assay. In kind it is functional.
Another assay relates to Trichophyton rubrum. The experiment in a line: Antimicrobial activity against Trichophyton rubrum IFO 9185 after 48 to 72 hrs by two-fold broth dilution assay. In kind it is functional.
A further assay deals with Salmonella typhimurium. The experiment in a line: Antimicrobial activity against Salmonella typhimurium ATCC 14028 after 24 hrs by two-fold broth dilution assay. In kind it is functional, Salmonella enterica subsp. enterica serovar Typhimurium. The following applies: Salmonella enterica, ATCC 14028, 24 h.
A further assay relates to Staphylococcus aureus. Kind of assay: Antimicrobial activity against Staphylococcus aureus ATCC 6538p after 24 hrs by two-fold broth dilution assay. In kind it is functional.
In assay [3] the test system is Hepa-1c1c7. The experiment in a line: Induction of quinone reductase in mouse Hepa-1c1c7 cells after 24 hrs by MTT assay. In kind it is cell-based. In outline:
as §2

The test system of assay [4] is Hepa-1c1c7. The experiment in a line: Induction of quinone reductase in mouse Hepa-1c1c7 cells at 2 uM after 24 hrs by MTT assay relative to control. In kind it is cell-based.
Where [5] appears, read: read-out: LC50 (the source's name).

Active and inactive are the calls of the source. The calls are words filed in the database; no cut-off is given here.

Turning to `Cc1cc(=O)c2c(o1)O[C@@]1(C)[C@@H](CC[C@H]3C(C)(C)[C@@H](O)CC[C@@]31C)C2`, the MIC (in the assay with Micrococcus luteus; in the assay on Bacillus spizizenii; with Escherichia coli; in assay [1]; against Aspergillus fumigatus; with Proteus vulgaris) was over 100 µg/mL in each case. The MIC against Candida albicans, in the assay with Trichophyton rubrum, against Salmonella typhimurium and in the assay with Staphylococcus aureus was over 100 µg/mL throughout. For the same compound, the CC50 with A549 (setting [5]) is 15 µM; in the assay with K562, 28 µM. The outcome with Hepa-1c1c7 [2] was inactive.
With `Cc1cc(=O)c2c(o1)O[C@@]1(C)[C@@H](CC[C@H]3C(C)(C)C(=O)CC[C@@]31C)C2`, the MIC (against Micrococcus luteus; with Bacillus spizizenii; in the assay with Escherichia coli; in assay [1]; in the assay on Aspergillus fumigatus; with Proteus vulgaris) was over 100 µg/mL in each case. Also, the MIC in the assay with Candida albicans, in the assay with Trichophyton rubrum, in the assay on Salmonella typhimurium and with Staphylococcus aureus was over 100 µg/mL in each case. Also, the CC50 was determined as 17 µM in the assay with A549 (setting [5]) and 50 µM in the assay with K562. The Ratio in the assay with Hepa-1c1c7 [2] amounted to 1.9. For the same compound, in the assay with Hepa-1c1c7 [3], the Activity result is “Dose-dependent effect”.
In the case of `O=c1cc(-c2ccccc2)oc2ccc3ccccc3c12`, the outcome with Hepa-1c1c7 [4] was Active.
Consider `COc1cccc2c1C(=O)c1c(O)c3c(c(O)c1C2=O)C[C@@](O)(C(=O)CO)C[C@@H]3O[C@H]1C[C@H](N)[C@H](O)[C@H](C)O1` [DOXORUBICIN], for which the values for the CC50 with A549 (read-out: LD50 (the source's name)) and with K562 were 1.2 µM and 0.99 µM, respectively.

Source of the values: ChEMBL document CHEMBL3108711, “Penicillipyrones A and B, meroterpenoids from a marine-derived Penicillium sp. fungus” (2014).
